SMILES strings stand for the structures.

This is an account of results in ChEMBL document CHEMBL1152425, “Systematic syntheses of influenza neuraminidase inhibitors: a series of carbosilane dendrimers uniformly functionalized with thioglycoside-type sialic acid moieties” (Bioorg Med Chem, 2009).

In assay [1] the target is Neuraminidase (Influenza A virus (A/Memphis/1/1971(H3N2)), UniProt P03471). The assay is described as follows: Inhibition of human influenza A/Memphis/1/71(H3N2) sialidase by fluorescence spectrophotometry. In outline: (§1)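 Influenza A virus suspension in saline (HAU = 26) as sialidase source; mixed with glycodendrimer and 4-MU-Neu5Ac (0.4 mM final) in 20 mM acetate buffer pH 5.2; 37 °C, 30 min; stopped with 100 mM carbonate buffer pH 10.7; released 4-MU fluorescence ex 355/em 460 nm. IC50 read graphically from % inhibition vs concentration, in mM per monomeric sugar unit.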
Neuraminidase (Influenza A virus (A/Memphis/1/1971(H3N2)), UniProt P03471), sequence (P03471 whole entry): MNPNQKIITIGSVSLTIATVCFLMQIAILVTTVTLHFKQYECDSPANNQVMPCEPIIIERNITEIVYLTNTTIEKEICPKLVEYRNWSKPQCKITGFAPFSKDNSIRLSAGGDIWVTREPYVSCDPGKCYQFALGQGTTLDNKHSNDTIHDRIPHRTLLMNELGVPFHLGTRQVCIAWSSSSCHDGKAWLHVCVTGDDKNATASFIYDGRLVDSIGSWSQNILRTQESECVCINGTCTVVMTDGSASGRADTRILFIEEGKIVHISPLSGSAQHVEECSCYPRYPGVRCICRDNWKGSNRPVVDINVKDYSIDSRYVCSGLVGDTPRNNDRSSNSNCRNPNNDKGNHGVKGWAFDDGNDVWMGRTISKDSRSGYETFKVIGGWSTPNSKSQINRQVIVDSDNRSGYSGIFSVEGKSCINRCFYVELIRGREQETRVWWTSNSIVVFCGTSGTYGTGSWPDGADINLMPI

In another assay the target is Neuraminidase (Influenza A virus, UniProt B4URF0). As to the kind of experiment: Inhibition of human Influenza A virus A/PR/8/34(H1N1) sialidase by fluorescence spectrophotometry. Further details: species or system Influenza A virus (A/Puerto Rico/8/1934(H1N1)). In outline: as §1
Neuraminidase, sequence (B4URF0 whole entry): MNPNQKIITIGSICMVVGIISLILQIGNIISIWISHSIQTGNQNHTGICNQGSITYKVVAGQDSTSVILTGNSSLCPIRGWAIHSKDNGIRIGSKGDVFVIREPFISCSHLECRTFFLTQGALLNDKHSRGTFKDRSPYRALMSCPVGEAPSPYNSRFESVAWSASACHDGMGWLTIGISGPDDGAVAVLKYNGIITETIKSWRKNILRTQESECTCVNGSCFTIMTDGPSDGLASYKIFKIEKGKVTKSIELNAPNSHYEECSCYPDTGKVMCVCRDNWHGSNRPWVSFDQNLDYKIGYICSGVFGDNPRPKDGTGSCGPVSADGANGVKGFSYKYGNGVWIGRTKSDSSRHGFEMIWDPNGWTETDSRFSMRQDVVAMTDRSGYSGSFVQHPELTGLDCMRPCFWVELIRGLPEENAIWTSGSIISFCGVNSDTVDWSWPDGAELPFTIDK

Take `CC(=O)N[C@H]1[C@H]([C@H](O)[C@H](O)CO)O[C@@](SCCCCCSCCCOCCC[Si](CCCOCCCSCCCCCS[C@]2(C(=O)O)C[C@H](O)[C@@H](NC(C)=O)[C@H]([C@H](O)[C@H](O)CO)O2)(CCCOCCCSCCCCCS[C@]2(C(=O)O)C[C@H](O)[C@@H](NC(C)=O)[C@H]([C@H](O)[C@H](O)CO)O2)CCCOCCCSCCCCCS[C@]2(C(=O)O)C[C@H](O)[C@@H](NC(C)=O)[C@H]([C@H](O)[C@H](O)CO)O2)(C(=O)O)C[C@@H]1O`: the half-maximal inhibitory concentration (IC50) (in assay [1]; against Neuraminidase) was 5 mM each time.
For the compound `CC(=O)N[C@H]1[C@H]([C@H](O)[C@H](O)CO)O[C@@](SCCCCCSCCCCCC(=O)NCCC[Si](CCCNC(=O)CCCCCSCCCCCS[C@]2(C(=O)O)C[C@H](O)[C@@H](NC(C)=O)[C@H]([C@H](O)[C@H](O)CO)O2)(CCCNC(=O)CCCCCSCCCCCS[C@]2(C(=O)O)C[C@H](O)[C@@H](NC(C)=O)[C@H]([C@H](O)[C@H](O)CO)O2)c2ccccc2)(C(=O)O)C[C@@H]1O`, the IC50 in assay [1] turned out to be 7.1 mM; on Neuraminidase it was 2.7 mM.
On the same counts, the results for `CC(=O)N[C@H]1[C@H]([C@H](O)[C@H](O)CO)O[C@@](SCCCCCSCCCOCCC[Si](CCCOCCCSCCCCCS[C@]2(C(=O)O)C[C@H](O)[C@@H](NC(C)=O)[C@H]([C@H](O)[C@H](O)CO)O2)(CCCOCCCSCCCCCS[C@]2(C(=O)O)C[C@H](O)[C@@H](NC(C)=O)[C@H]([C@H](O)[C@H](O)CO)O2)CCC[Si](C)(C)CCC[Si](CCCOCCCSCCCCCS[C@]2(C(=O)O)C[C@H](O)[C@@H](NC(C)=O)[C@H]([C@H](O)[C@H](O)CO)O2)(CCCOCCCSCCCCCS[C@]2(C(=O)O)C[C@H](O)[C@@H](NC(C)=O)[C@H]([C@H](O)[C@H](O)CO)O2)CCCOCCCSCCCCCS[C@]2(C(=O)O)C[C@H](O)[C@@H](NC(C)=O)[C@H]([C@H](O)[C@H](O)CO)O2)(C(=O)O)C[C@@H]1O` are 1.25 mM and 5 mM.
Regarding `CC(=O)N[C@H]1[C@H]([C@H](O)[C@H](O)CO)O[C@@](SCCCCCSCCCCCC(=O)NCCC[Si](CCCNC(=O)CCCCCSCCCCCS[C@]2(C(=O)O)C[C@H](O)[C@@H](NC(C)=O)[C@H]([C@H](O)[C@H](O)CO)O2)(CCCNC(=O)CCCCCSCCCCCS[C@]2(C(=O)O)C[C@H](O)[C@@H](NC(C)=O)[C@H]([C@H](O)[C@H](O)CO)O2)CCC[Si](CCC[Si](CCCNC(=O)CCCCCSCCCCCS[C@]2(C(=O)O)C[C@H](O)[C@@H](NC(C)=O)[C@H]([C@H](O)[C@H](O)CO)O2)(CCCNC(=O)CCCCCSCCCCCS[C@]2(C(=O)O)C[C@H](O)[C@@H](NC(C)=O)[C@H]([C@H](O)[C@H](O)CO)O2)CCCNC(=O)CCCCCSCCCCCS[C@]2(C(=O)O)C[C@H](O)[C@@H](NC(C)=O)[C@H]([C@H](O)[C@H](O)CO)O2)(CCC[Si](CCCNC(=O)CCCCCSCCCCCS[C@]2(C(=O)O)C[C@H](O)[C@@H](NC(C)=O)[C@H]([C@H](O)[C@H](O)CO)O2)(CCCNC(=O)CCCCCSCCCCCS[C@]2(C(=O)O)C[C@H](O)[C@@H](NC(C)=O)[C@H]([C@H](O)[C@H](O)CO)O2)CCCNC(=O)CCCCCSCCCCCS[C@]2(C(=O)O)C[C@H](O)[C@@H](NC(C)=O)[C@H]([C@H](O)[C@H](O)CO)O2)CCC[Si](CCCNC(=O)CCCCCSCCCCCS[C@]2(C(=O)O)C[C@H](O)[C@@H](NC(C)=O)[C@H]([C@H](O)[C@H](O)CO)O2)(CCCNC(=O)CCCCCSCCCCCS[C@]2(C(=O)O)C[C@H](O)[C@@H](NC(C)=O)[C@H]([C@H](O)[C@H](O)CO)O2)CCCNC(=O)CCCCCSCCCCCS[C@]2(C(=O)O)C[C@H](O)[C@@H](NC(C)=O)[C@H]([C@H](O)[C@H](O)CO)O2)(C(=O)O)C[C@@H]1O`, half-maximal inhibition on Neuraminidase (IC50) was put at 7.2 mM. That is a millimolar value.
Consider `CC(=O)N[C@H]1[C@H]([C@H](O)[C@H](O)CO)O[C@@](SCCCCCSCCCOCCC[Si](CCCOCCCSCCCCCS[C@]2(C(=O)O)C[C@H](O)[C@@H](NC(C)=O)[C@H]([C@H](O)[C@H](O)CO)O2)(CCCOCCCSCCCCCS[C@]2(C(=O)O)C[C@H](O)[C@@H](NC(C)=O)[C@H]([C@H](O)[C@H](O)CO)O2)c2ccccc2)(C(=O)O)C[C@@H]1O`, for which the half-inhibitory concentration (IC50) (in assay [1]; on Neuraminidase) was 5 mM throughout.
Consider `CC(=O)N[C@H]1[C@H]([C@H](O)[C@H](O)CO)O[C@@](SCCCCCSCCC[Si](CCCSCCCCCS[C@]2(C(=O)O)C[C@H](O)[C@@H](NC(C)=O)[C@H]([C@H](O)[C@H](O)CO)O2)(CCCSCCCCCS[C@]2(C(=O)O)C[C@H](O)[C@@H](NC(C)=O)[C@H]([C@H](O)[C@H](O)CO)O2)CCC[Si](CCC[Si](CCCSCCCCCS[C@]2(C(=O)O)C[C@H](O)[C@@H](NC(C)=O)[C@H]([C@H](O)[C@H](O)CO)O2)(CCCSCCCCCS[C@]2(C(=O)O)C[C@H](O)[C@@H](NC(C)=O)[C@H]([C@H](O)[C@H](O)CO)O2)CCCSCCCCCS[C@]2(C(=O)O)C[C@H](O)[C@@H](NC(C)=O)[C@H]([C@H](O)[C@H](O)CO)O2)(CCC[Si](CCCSCCCCCS[C@]2(C(=O)O)C[C@H](O)[C@@H](NC(C)=O)[C@H]([C@H](O)[C@H](O)CO)O2)(CCCSCCCCCS[C@]2(C(=O)O)C[C@H](O)[C@@H](NC(C)=O)[C@H]([C@H](O)[C@H](O)CO)O2)CCCSCCCCCS[C@]2(C(=O)O)C[C@H](O)[C@@H](NC(C)=O)[C@H]([C@H](O)[C@H](O)CO)O2)CCC[Si](CCCSCCCCCS[C@]2(C(=O)O)C[C@H](O)[C@@H](NC(C)=O)[C@H]([C@H](O)[C@H](O)CO)O2)(CCCSCCCCCS[C@]2(C(=O)O)C[C@H](O)[C@@H](NC(C)=O)[C@H]([C@H](O)[C@H](O)CO)O2)CCCSCCCCCS[C@]2(C(=O)O)C[C@H](O)[C@@H](NC(C)=O)[C@H]([C@H](O)[C@H](O)CO)O2)(C(=O)O)C[C@@H]1O`, for which the half-inhibitory concentration (IC50) in assay [1] was determined as 7 mM; against Neuraminidase, 5 mM.
On the same counts, the results for `CC(=O)N[C@H]1[C@H]([C@H](O)[C@H](O)CO)O[C@@](SCCCCCSCCCOCCC[Si](CCCOCCCSCCCCCS[C@]2(C(=O)O)C[C@H](O)[C@@H](NC(C)=O)[C@H]([C@H](O)[C@H](O)CO)O2)(CCCOCCCSCCCCCS[C@]2(C(=O)O)C[C@H](O)[C@@H](NC(C)=O)[C@H]([C@H](O)[C@H](O)CO)O2)CCC[Si](CCC[Si](CCCOCCCSCCCCCS[C@]2(C(=O)O)C[C@H](O)[C@@H](NC(C)=O)[C@H]([C@H](O)[C@H](O)CO)O2)(CCCOCCCSCCCCCS[C@]2(C(=O)O)C[C@H](O)[C@@H](NC(C)=O)[C@H]([C@H](O)[C@H](O)CO)O2)CCCOCCCSCCCCCS[C@]2(C(=O)O)C[C@H](O)[C@@H](NC(C)=O)[C@H]([C@H](O)[C@H](O)CO)O2)(CCC[Si](CCCOCCCSCCCCCS[C@]2(C(=O)O)C[C@H](O)[C@@H](NC(C)=O)[C@H]([C@H](O)[C@H](O)CO)O2)(CCCOCCCSCCCCCS[C@]2(C(=O)O)C[C@H](O)[C@@H](NC(C)=O)[C@H]([C@H](O)[C@H](O)CO)O2)CCCOCCCSCCCCCS[C@]2(C(=O)O)C[C@H](O)[C@@H](NC(C)=O)[C@H]([C@H](O)[C@H](O)CO)O2)CCC[Si](CCCOCCCSCCCCCS[C@]2(C(=O)O)C[C@H](O)[C@@H](NC(C)=O)[C@H]([C@H](O)[C@H](O)CO)O2)(CCCOCCCSCCCCCS[C@]2(C(=O)O)C[C@H](O)[C@@H](NC(C)=O)[C@H]([C@H](O)[C@H](O)CO)O2)CCCOCCSCCCCCS[C@]2(C(=O)O)C[C@H](O)[C@@H](NC(C)=O)[C@H]([C@H](O)[C@H](O)CO)O2)(C(=O)O)C[C@@H]1O` are 6.5 mM and 6.4 mM.
For `CC(=O)N[C@H]1[C@H]([C@H](O)[C@H](O)CO)O[C@@](SCCCCCSCCCCCC(=O)NCCC[Si](CCCNC(=O)CCCCCSCCCCCS[C@]2(C(=O)O)C[C@H](O)[C@@H](NC(C)=O)[C@H]([C@H](O)[C@H](O)CO)O2)(CCCNC(=O)CCCCCSCCCCCS[C@]2(C(=O)O)C[C@H](O)[C@@H](NC(C)=O)[C@H]([C@H](O)[C@H](O)CO)O2)CCCNC(=O)CCCCCSCCCCCS[C@]2(C(=O)O)C[C@H](O)[C@@H](NC(C)=O)[C@H]([C@H](O)[C@H](O)CO)O2)(C(=O)O)C[C@@H]1O`, in that order: 8.8 mM and 4.8 mM.
For `CC(=O)N[C@H]1[C@H]([C@H](O)[C@H](O)CO)O[C@@](SCCCCCSCCCCCC(=O)NCCC[Si](CCCNC(=O)CCCCCSCCCCCS[C@]2(C(=O)O)C[C@H](O)[C@@H](NC(C)=O)[C@H]([C@H](O)[C@H](O)CO)O2)(CCCNC(=O)CCCCCSCCCCCS[C@]2(C(=O)O)C[C@H](O)[C@@H](NC(C)=O)[C@H]([C@H](O)[C@H](O)CO)O2)CCC[Si](C)(C)CCC[Si](CCCNC(=O)CCCCCSCCCCCS[C@]2(C(=O)O)C[C@H](O)[C@@H](NC(C)=O)[C@H]([C@H](O)[C@H](O)CO)O2)(CCCNC(=O)CCCCCSCCCCCS[C@]2(C(=O)O)C[C@H](O)[C@@H](NC(C)=O)[C@H]([C@H](O)[C@H](O)CO)O2)CCCNC(=O)CCCCCSCCCCCS[C@]2(C(=O)O)C[C@H](O)[C@@H](NC(C)=O)[C@H]([C@H](O)[C@H](O)CO)O2)(C(=O)O)C[C@@H]1O`, the figures for the 50% inhibitory concentration (IC50) (in assay [1]; against Neuraminidase) were 8.1 mM and 2.8 mM, respectively.

The term IC50 denotes the concentration at which inhibition is half-maximal. Higher therefore signals weaker potency.
